# ChEMBL document CHEMBL4261635, “Simplified lipid II-binding antimicrobial peptides: Design, synthesis and antimicrobial activity of bioconjugates of nisin rings A and B with pore-forming peptides” (2018)
# Active and inactive are the calls of the source. The calls are words filed in the database; no cut-off is given here. Where a SMILES comes first, the peptide text is derived from it. [ ]: non-standard residue; d: D form. Nspe = C[C@H](NCC(=O)O)c1ccccc1; Nlys = NCCCCNCC(=O)O
# Key:
# [1] = test system: Micrococcus luteus; assay: Antibacterial activity against Micrococcus luteus after 20 hrs by broth microdilution assay; type: functional
# How it was run: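 Two-fold serial dilution in Nutrient Broth No. 2 containing 1% DMSO, from 0.60 mM stocks (sterile water, 1% DMSO, sonicated 30 s). Each well received 10 μL overnight M. luteus culture adjusted to OD 0.817 (of a 1 in 10 dilution), 250 μL final volume. Sealed, incubated 20 h at 37 °C, then OD read. MIC is the lowest concentration with no visible growth by eye.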
# [2] = test system: Escherichia coli; assay: Antibacterial activity against Escherichia coli at 1 mg/ml after 48 hrs by agar well diffusion method; type: functional, organism-based
# How it was run: (§1)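 Compounds dissolved at 1 mg/mL in sterile water; 25 μL placed in 8 mm wells punched in LB agar plates spread with 100 μL overnight culture (grown at 37 °C in Nutrient Broth No. 2 with shaking). Plates incubated 48 h at 37 °C (M. luteus initially at 30 °C, later 37 °C); activity scored as a visible zone of growth inhibition.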
# [3] = test system: Micrococcus luteus; assay: Antibacterial activity against Micrococcus luteus at 1 mg/ml after 48 hrs by agar well diffusion method; type: functional, organism-based; how it was run: as §1
# [4] = test system: Pseudomonas aeruginosa; assay: Antibacterial activity against Pseudomonas aeruginosa at 1 mg/ml after 48 hrs by agar well diffusion method; type: functional, organism-based; how it was run: as §1
MIC [1] [µM],SMILES,Activity [2],Activity [3],Activity [4]
1.5,CC[C@H](C)[C@H](N)C(=O)N[C@@H](CC(=O)O)C(=O)N[C@@H](Cc1c[nH]c2ccccc12)C(=O)N[C@@H](CCCCN)C(=O)N[C@@H](CCCCN)C(=O)N[C@@H](CC(C)C)C(=O)N[C@@H](CC(C)C)C(=O)N[C@@H](CC(=O)O)C(=O)N[C@@H](C)C(=O)N[C@@H](C)C(=O)N[C@@H](CCCCN)C(=O)N[C@@H](CCC(N)=O)C(=O)N[C@H](C(=O)N[C@@H](CC(C)C)C(N)=O)[C@@H](C)CC (H-IDWKKLLDAAKQIL-NH2),inactive,Active,inactive
0.75,CC[C@H](C)[C@H](NC(=O)CN)C(=O)NCC(=O)N[C@@H](CCCCN)C(=O)N[C@@H](Cc1ccccc1)C(=O)N[C@@H](CC(C)C)C(=O)N[C@@H](CCCCN)C(=O)N[C@@H](CCCCN)C(=O)N[C@@H](C)C(=O)N[C@@H](CCCCN)C(=O)N[C@@H](CCCCN)C(=O)N[C@@H](Cc1ccccc1)C(=O)NCC(=O)N[C@@H](CCCCN)C(=O)N[C@@H](C)C(=O)N[C@@H](Cc1ccccc1)C(=O)N[C@H](C(=O)N[C@@H](CCCCN)C(=O)N[C@H](C(=O)N[C@@H](CC(C)C)C(=O)N[C@@H](CCCCN)C(=O)N[C@@H](CCCCN)C(N)=O)[C@@H](C)CC)C(C)C [PEXIGANAN] (H-GIGKFLKKAKKFGKAFVKILKK-NH2),–,–,–
3,C=C1NC(=O)[C@H]([C@@H](C)CC)NC(=O)[C@@H](NC(=O)/C(=C/C)NC(=O)[C@@H](N)[C@@H](C)CC)CSC[C@@H](C(=O)N[C@@H]2C(=O)N3CCC[C@H]3C(=O)NCC(=O)N[C@H](C(=O)N[C@@H](CCCCN)C(=O)NCc3cn(CCCC[C@H](N)C(=O)NCCOCCOCCOCCOCCC(=O)N[C@H](C(=O)N[C@@H](CC(=O)O)C(=O)N[C@@H](Cc4c[nH]c5ccccc45)C(=O)N[C@@H](CCCCN)C(=O)N[C@@H](CCCCN)C(=O)N[C@@H](CC(C)C)C(=O)N[C@@H](CC(C)C)C(=O)N[C@@H](CC(=O)O)C(=O)N[C@@H](C)C(=O)N[C@@H](C)C(=O)N[C@@H](CCCCN)C(=O)N[C@@H](CCC(N)=O)C(=O)N[C@H](C(=O)N[C@@H](CC(C)C)C(N)=O)[C@@H](C)CC)[C@@H](C)CC)nn3)CS[C@H]2C)NC(=O)[C@H](CC(C)C)NC1=O,inactive,Active,inactive
1.5,C[C@@H](c1ccccc1)N(CC(N)=O)C(=O)CN(C(=O)CN(CCCCN)C(=O)CN(C(=O)CN(C(=O)CN(CCCCN)C(=O)CN(C(=O)CN(C(=O)CN(CCCCN)C(=O)CN(C(=O)CN(C(=O)CNCCCCN)[C@@H](C)c1ccccc1)[C@@H](C)c1ccccc1)[C@@H](C)c1ccccc1)[C@@H](C)c1ccccc1)[C@@H](C)c1ccccc1)[C@@H](C)c1ccccc1)[C@@H](C)c1ccccc1 (H-[Nlys][Nspe][Nspe][Nlys][Nspe][Nspe][Nlys][Nspe][Nspe][Nlys][Nspe][Nspe]-NH2),–,–,–
0.0234,C=C(NC(=O)[C@@H](NC(=O)[C@H](Cc1cnc[nH]1)NC(=O)[C@@H](NC(=O)[C@H](CO)NC(=O)[C@@H]1CS[C@@H](C)[C@@H]2NC(=O)[C@H](C)NC(=O)[C@@H](NC(=O)[C@H](CCCCN)NC(=O)[C@H](CCSC)NC(=O)[C@H](CC(N)=O)NC(=O)[C@@H]3CS[C@@H](C)[C@H](NC(=O)[C@H](CCCCN)NC(=O)[C@@H]4CS[C@@H](C)[C@H](NC(=O)[C@@H]5CSC[C@H](NC(=O)/C(=C/C)NC(=O)[C@@H](N)[C@@H](C)CC)C(=O)N[C@@H]([C@@H](C)CC)C(=O)NC(=C)C(=O)N[C@@H](CC(C)C)C(=O)N5)C(=O)N5CCC[C@H]5C(=O)NCC(=O)N4)C(=O)NCC(=O)N[C@@H](C)C(=O)N[C@@H](CC(C)C)C(=O)N[C@@H](CCSC)C(=O)NCC(=O)N3)[C@H](C)SC[C@H](NC2=O)C(=O)N[C@@H](CC(N)=O)C(=O)N1)[C@@H](C)CC)C(C)C)C(=O)N[C@@H](CCCCN)C(=O)O,inactive,Active,inactive
–,NC[C@H]1O[C@H](O[C@H]2[C@H](O)[C@@H](O[C@H]3O[C@H](CO)[C@@H](O)[C@H](N)[C@H]3O)[C@H](N)C[C@@H]2N)[C@H](O)[C@@H](O)[C@@H]1O,Active,Active,Active
> 12,C#CCNC(=O)[C@H](CCCCN)NC(=O)[C@@H]1CS[C@@H](C)[C@H](NC(=O)[C@@H]2CSC[C@H](NC(=O)/C(=C/C)NC(=O)[C@@H](N)[C@@H](C)CC)C(=O)N[C@@H]([C@@H](C)CC)C(=O)NC(=C)C(=O)N[C@@H](CC(C)C)C(=O)N2)C(=O)N2CCC[C@H]2C(=O)NCC(=O)N1,inactive,Active,inactive
